According to PubChem BioAssay AID463177 (The Scripps Research Institute Molecular Screening Center, 2010):
Calls of active or inactive are those of the source.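 Rule for the calls: active = apoptotic subG1 cells at or above 20% at some dose above 100 nM; inactive = subG1 cells below 20% at every dose.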

Experiment: HeLa subG1 and cell-cycle phase fractions – FACS, counter-screen for Wee1 degradation inhibitor project, late-stage follow-up (AID 463177)
Conditions: PI FACS subG1 fraction, 20 h; G1 fraction: HeLa apoptosis, G1 phase cells, at 5 µM; G2 fraction: HeLa apoptosis, G2 phase cells, at 5 µM; S fraction: HeLa apoptosis, S phase cells, at 5 µM; subG1 cells, higher = apoptosis: at 5 µM (top of the series)
Method in brief: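 Material: parental HeLa cells; times: compound exposure 20 h, then overnight ethanol fixation at -20 °C; detection: flow cytometry of propidium iodide DNA stain with RNase A, ethanol-fixed cells; read-out: Cell-cycle phase fractions (%), subG1 marking apoptosis; benchmarks: DMSO vehicle-treated cells as reference for fold change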

Row | SMILES | G1 fraction | G2 fraction | S fraction | subG1 cells, higher = apoptosis
1 | O=[N+]([O-])c1cccc2[nH]c(CNc3nc(N4CCOCC4)nc4c3ncn4-c3ccsc3)nc12 | 41.5% | 9.18% | 22.8% | 26.3% (active)
2 | c1ccc2[nH]c(CNc3nc(N4CCOCC4)nc4c3ncn4-c3ccsc3)nc2c1 | 24.9% | 4.14% | 22.5% | 47.6% (active)
